The values below come from ChEMBL document CHEMBL4014325.

The nature of data set [1]: Drug level in aqueous solution treated with 2-(2-Bromo-2,2-difluoro-acetylamino)-5,6,7,8-tetrahydro-4H-cyclohepta[b]thiophene-3-carboxylicacid-o-tolylamide after 3 days by ESI-LCMS analysis. Summed up:
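Duplicate samples of 100 μM compound in H₂O (20% DMSO) with 100 μM 5-chloro-3-phenyl-2,1-benzisoxazole as internal standard. Kept at 25 °C for 3 days and analysed daily by ESI-LCMS for the parent compound and the oxalamic acid degradation product.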

Data set [2] deals with Cystic fibrosis transmembrane conductance regulator (Homo sapiens) (UniProt P13569). In words: Inhibition of human wild type CFTR expressed in FRT cells co-expressing halide sensitive YFP-H148Q assessed as reduction in forskolin induced cAMP activated chloride conductance by measuring decrease in iodide influx after 15 mins by fluorescence assay. Type of data set: cell-based. In a few lines: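 FRT cells co-expressing YFP and wild-type CFTR, washed with PBS. Incubated 15 min with compound in PBS containing 20 μM forskolin. Plate reader baseline 2 s, then 12 s after rapid addition of I⁻-containing solution; initial I⁻ influx rate computed.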

The nature of data set [3]: Cytotoxicity against human HT-29 cells assessed as cell survival at 5 uM after 8 hrs by alamar blue assay relative to control. Type of data set: cell-based. The settings on record: read-out: Survival. Summed up:
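Cells cultured overnight, then exposed to compound at 5 μM for 8 h. Viability read by Alamar Blue per kit instructions. Table reports n=3.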

Data set [4] deals with T1, Anoctamin-1 (Homo sapiens, UniProt Q5XXA6).
T1 sequence (Q5XXA6 whole entry): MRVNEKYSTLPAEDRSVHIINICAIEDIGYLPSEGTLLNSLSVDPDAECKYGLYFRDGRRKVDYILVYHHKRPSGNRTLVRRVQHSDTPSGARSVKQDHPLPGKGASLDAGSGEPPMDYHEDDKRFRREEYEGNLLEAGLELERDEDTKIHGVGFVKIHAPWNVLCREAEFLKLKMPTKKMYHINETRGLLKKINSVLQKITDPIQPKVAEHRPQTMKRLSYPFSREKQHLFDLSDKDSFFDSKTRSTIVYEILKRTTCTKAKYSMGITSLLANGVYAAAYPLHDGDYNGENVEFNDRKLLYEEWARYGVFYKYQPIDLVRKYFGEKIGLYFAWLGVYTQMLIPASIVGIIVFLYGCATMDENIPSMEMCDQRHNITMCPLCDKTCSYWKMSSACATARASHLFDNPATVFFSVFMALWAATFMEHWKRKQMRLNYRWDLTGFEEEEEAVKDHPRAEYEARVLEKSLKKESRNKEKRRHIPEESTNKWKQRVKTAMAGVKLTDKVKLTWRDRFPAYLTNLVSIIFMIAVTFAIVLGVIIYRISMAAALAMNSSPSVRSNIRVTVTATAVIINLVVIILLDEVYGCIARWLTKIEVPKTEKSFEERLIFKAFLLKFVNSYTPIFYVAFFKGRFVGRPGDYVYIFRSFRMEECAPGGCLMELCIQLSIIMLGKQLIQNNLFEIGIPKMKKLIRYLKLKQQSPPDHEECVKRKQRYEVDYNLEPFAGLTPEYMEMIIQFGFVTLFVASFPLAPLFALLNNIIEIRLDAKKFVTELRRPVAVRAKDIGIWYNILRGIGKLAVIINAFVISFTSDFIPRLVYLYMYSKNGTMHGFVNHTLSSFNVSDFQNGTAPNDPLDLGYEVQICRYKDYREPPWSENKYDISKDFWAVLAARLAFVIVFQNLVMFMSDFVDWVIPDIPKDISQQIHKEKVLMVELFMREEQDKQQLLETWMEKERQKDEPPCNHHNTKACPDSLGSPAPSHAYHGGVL
Nature of the data set: (§1) Inhibition of human TMEM16A expressed in FRT cells co-expressing iodide sensitive fluorescent protein YFP-H148Q/I152L/F46L assessed as reduction in ATP-induced Ca2+ activation-mediated chloride current by measuring decrease in iodide influx preincubated for 10 mins followed by ATP/iodide addition by fluorescence assay. Type of data set: cell-based. Summed up:
(§2)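 FRT cells stably expressing human TMEM16A and YFP, plated at 20,000 cells/well and used 24–48 h later. An equal volume of 140 mM I⁻ solution containing 300 μM ATP was added, and reading continued 12 s at 400 ms/point. Initial I⁻ influx rate fitted by nonlinear regression; IC₅₀ from concentration-inhibition data.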

Data set [5] can be described thus: Solubility of compound in DMSO. Type of data set: physicochemical.
In data set [6] the target is T2, Anoctamin-1 (Homo sapiens) (UniProt Q5XXA6).
T2 sequence (whole entry): T1 sequence (Q5XXA6 whole entry)
Described as §1. Type of data set: cell-based. Summed up:
as §2

Data set [7] is described as follows: Inhibition of calcium activated chloride channel in ATP-activated human HT-29 cells expressing YFP-H148Q/152L assessed as reduction in iodide influx preincubated for 10 mins followed by ATP addition by fluorescence assay. Summed up:
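Endogenous non-TMEM16A CaCC in HT-29 cells expressing YFP, read by plate reader. Initial rate of I⁻ influx taken as a linear measure of channel function. IC₅₀ from concentration-inhibition data; n=3.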

The test system of another data set is Liver. In words: Metabolic stability in rat liver microsomes at 10 uM after 180 mins in presence of NADPH by LC/MS analysis. Type of data set: ADME, microsome. The settings on record: 3 h. Summed up: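 10 μM compound shaken at 37 °C with rat liver microsomes (1 mg protein/mL) in 100 mM potassium phosphate buffer with 1 mM NADPH, sampled at 2–180 min. Quenched on ice with ice-cold ethyl acetate, centrifuged, supernatant dried and redissolved. Parent compound quantified by C₁₈ reverse-phase LC/MS (5–95% acetonitrile gradient); mean ± SEM, n=3.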
For orientation: Liver microsomes are vesicles of endoplasmic reticulum, rich in cytochrome P450 enzymes.

For data set [8], the target named is T1, Anoctamin-1. Nature of the data set: Inhibition of human TMEM16A expressed in FRT cells assessed as reduction of ATP-induced in chloride conductance preincubated for 5 mins followed by ATP addition by short-circuit current assay. Type of data set: cell-based.
The target in data set [9] is T3, Anoctamin-2 (Homo sapiens, UniProt Q9NQ90).
T3 sequence (Q9NQ90 whole entry): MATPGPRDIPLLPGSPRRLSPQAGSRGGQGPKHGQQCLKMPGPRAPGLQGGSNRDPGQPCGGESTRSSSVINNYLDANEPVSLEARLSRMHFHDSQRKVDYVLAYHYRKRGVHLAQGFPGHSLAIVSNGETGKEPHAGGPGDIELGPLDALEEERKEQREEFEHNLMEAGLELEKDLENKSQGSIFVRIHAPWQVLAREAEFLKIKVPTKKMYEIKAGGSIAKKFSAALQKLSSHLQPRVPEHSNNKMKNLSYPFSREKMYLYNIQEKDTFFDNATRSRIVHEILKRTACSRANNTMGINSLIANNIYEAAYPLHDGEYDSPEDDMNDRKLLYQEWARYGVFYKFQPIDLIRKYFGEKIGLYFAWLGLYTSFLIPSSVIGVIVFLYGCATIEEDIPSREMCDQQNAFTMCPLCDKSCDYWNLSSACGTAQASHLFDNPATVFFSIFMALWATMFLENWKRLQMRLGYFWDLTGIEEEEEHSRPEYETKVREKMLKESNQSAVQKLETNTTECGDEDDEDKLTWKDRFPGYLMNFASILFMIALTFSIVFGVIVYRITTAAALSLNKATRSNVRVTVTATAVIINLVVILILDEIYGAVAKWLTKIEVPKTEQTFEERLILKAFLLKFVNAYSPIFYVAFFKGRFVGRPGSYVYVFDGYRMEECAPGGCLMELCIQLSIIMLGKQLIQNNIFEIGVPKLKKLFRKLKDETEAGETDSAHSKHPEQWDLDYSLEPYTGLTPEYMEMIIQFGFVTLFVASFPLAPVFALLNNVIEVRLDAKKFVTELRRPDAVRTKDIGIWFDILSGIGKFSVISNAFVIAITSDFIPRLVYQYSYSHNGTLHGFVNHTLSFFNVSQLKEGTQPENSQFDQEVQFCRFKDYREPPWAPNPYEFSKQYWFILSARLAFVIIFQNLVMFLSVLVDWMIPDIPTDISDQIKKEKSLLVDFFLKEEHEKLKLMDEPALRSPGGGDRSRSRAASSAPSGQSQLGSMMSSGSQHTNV
In words: Inhibition of human TMEM16B expressed in FRT cells co-expressing iodide sensitive fluorescent protein YFP-H148Q/I152L/F46L assessed as reduction in ATP-induced Ca2+ activation-mediated chloride current by measuring decrease in iodide influx preincubated for 10 mins followed by ATP/iodide addition by fluorescence assay. Type of data set: cell-based. In a few lines:
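FRT cells co-expressing YFP and TMEM16B, given compound for 10 min, then I⁻ solution with ATP added. Fluorescence read by plate reader; initial I⁻ influx rate computed. IC₅₀ from concentration-inhibition data; n=3.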

The target in data set [10] is T1, Anoctamin-1. In words: Inhibition of TMEM16A (unknown origin) expressed in Xenopus laevis oocytes at -60 mV holding potential by voltage-clamp assay.
Data set [11] concerns the target T3, Anoctamin-2. In words: Inhibition of TMEM16B (unknown origin) expressed in FRT cells assessed as reduction of ATP-induced chloride conductance preincubated for 20 mins followed by ATP addition by short-circuit current assay. Type of data set: cell-based.

Structures are written as SMILES. Active and inactive are the calls of the source. No cut-off for these calls is given here.

Sequence of Cystic fibrosis transmembrane conductance regulator (Homo sapiens) (P13569 whole entry, looked up): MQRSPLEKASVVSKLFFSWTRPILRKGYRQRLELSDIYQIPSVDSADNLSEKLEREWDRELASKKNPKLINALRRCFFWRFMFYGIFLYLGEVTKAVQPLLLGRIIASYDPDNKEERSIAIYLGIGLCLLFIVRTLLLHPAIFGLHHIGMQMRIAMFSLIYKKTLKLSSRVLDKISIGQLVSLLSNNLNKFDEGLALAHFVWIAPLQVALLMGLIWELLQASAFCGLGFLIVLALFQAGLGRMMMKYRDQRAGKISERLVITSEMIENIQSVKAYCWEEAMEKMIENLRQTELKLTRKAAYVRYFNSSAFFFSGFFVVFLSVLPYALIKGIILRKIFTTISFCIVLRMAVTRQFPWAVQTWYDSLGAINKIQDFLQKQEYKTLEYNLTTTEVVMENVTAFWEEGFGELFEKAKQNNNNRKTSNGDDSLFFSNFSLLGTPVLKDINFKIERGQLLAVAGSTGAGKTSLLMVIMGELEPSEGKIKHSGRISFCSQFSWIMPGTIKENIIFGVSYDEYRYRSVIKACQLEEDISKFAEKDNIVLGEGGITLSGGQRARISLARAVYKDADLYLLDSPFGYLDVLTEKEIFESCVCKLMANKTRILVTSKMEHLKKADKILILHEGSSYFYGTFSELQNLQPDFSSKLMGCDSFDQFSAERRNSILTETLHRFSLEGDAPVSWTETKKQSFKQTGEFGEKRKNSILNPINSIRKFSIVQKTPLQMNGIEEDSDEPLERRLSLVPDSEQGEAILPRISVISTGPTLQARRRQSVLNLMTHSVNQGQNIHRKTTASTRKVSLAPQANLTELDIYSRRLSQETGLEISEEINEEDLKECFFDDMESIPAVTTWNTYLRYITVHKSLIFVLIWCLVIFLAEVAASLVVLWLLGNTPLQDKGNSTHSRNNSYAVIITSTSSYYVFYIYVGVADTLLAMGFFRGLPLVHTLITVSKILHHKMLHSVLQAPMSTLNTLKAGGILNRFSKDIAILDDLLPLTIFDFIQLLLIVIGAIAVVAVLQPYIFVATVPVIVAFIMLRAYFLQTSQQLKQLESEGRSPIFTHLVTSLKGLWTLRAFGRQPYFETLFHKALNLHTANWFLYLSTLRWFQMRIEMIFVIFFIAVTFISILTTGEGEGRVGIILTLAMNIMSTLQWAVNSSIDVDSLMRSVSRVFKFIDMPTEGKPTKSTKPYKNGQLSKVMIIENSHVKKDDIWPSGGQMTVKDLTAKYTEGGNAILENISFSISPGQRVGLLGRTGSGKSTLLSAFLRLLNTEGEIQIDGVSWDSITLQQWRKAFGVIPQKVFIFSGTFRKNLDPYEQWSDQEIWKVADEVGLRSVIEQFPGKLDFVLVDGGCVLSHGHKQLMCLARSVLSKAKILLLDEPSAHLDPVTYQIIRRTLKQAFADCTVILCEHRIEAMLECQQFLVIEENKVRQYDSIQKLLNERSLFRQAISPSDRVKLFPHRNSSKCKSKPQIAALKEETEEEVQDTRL

On to `Cc1ccccc1NC(=O)c1c(NC(=O)C(=O)F)sc2c1CCCCC2`, for which, in data set [1], the Drug metabolism result was “Metabolite detected”.
`O=C(Nc1ccc(F)cc1)c1c(NC(=O)C(F)(F)I)sc2c1CCCCC2`: the inhibition entry in data set [2] is “inactive”.
In the case of `Cc1ccccc1NC(=O)c1c(NC(=O)C(F)(F)Cl)sc2c1CCCCC2`, the viability at 8 h, 5 µM in data set [3] worked out at 98%. Also, the inhibition result in data set [2] was “inactive”.
What is called IC50 is the concentration that gives 50% inhibition. With `CCC(=O)Nc1sc2c(c1C(=O)Nc1ccccc1OC(F)(F)F)CCCCC2`, at Anoctamin-1 [4], the IC50 was over 20 µM.
With `O=C(Nc1ccccc1OC(F)(F)F)c1c(NC(=O)C(F)(F)Cl)sc2c1CCC2`, in data set [5], the solubility entry was “Insoluble”.
For `Cc1ccccc1NC(=O)c1c(NC(=O)C(F)(F)F)sc2c1CCCCC2`, the inhibition result in data set [6] was “Dose-dependent effect”. Besides, the viability at 8 h, 5 µM in data set [3] stood at 99%. For the same compound, in data set [2], the inhibition result is “inactive”. The IC50 in data set [7] was 4 µM.
As for `O=C(Nc1ccccc1)c1c(NC(=O)C(F)(F)F)sc2c1CCCCC2`, the inhibition entry in data set [2] is “inactive”.
With `Cc1ccccc1NC(=O)c1c(NC(=O)C(F)(F)I)sc2c1CCCCC2`, the viability at 8 h, 5 µM in [3] was 96%. Further, the inhibition entry in data set [2] was “inactive”.
Consider `COc1ccccc1/C=N/NC(=O)COc1ccc(Cl)cc1C`, for which, in data set [2], the inhibition entry was “inactive”. In the data set with Liver, the Stability entry is reported as “Unstable”.
For the compound `CCC(=O)Nc1sc2c(c1C(=O)Nc1ccccc1C)CCCCC2`, the IC50 on Anoctamin-1 [4] was over 20 µM.
As to `O=C(Nc1ccccc1OC(F)(F)F)c1c(NC(=O)C(F)(F)Br)sc2c1CCC2`, the solubility result in [5] was “Insoluble”.
On to `Cc1ccccc1NC(=O)c1c(NC(=O)C(=O)O)sc2c1CCCCC2`, for which, in data set [1], the Drug metabolism entry was “Metabolite detected”.
As to `Cc1ccccc1NC(=O)c1c(NC(=O)C(O)(F)F)sc2c1CCCCC2`, in data set [1], the Drug metabolism entry is “Metabolite detected”.
On to `COc1cc(Nc2ccc([N+](=O)[O-])cc2C(=O)O)cc2ccccc12`, for which the IC50 was 1.6 µM on Anoctamin-1 [8], 13 µM at Anoctamin-2 [9], 0.08 µM against Anoctamin-1 [10] and over 20 µM in data set [7]. Besides, the viability at 8 h, 5 µM in data set [3] worked out at 100%. The inhibition entry in [2] is “inactive”.
Consider `CCc1c(C)nc(SCC(=O)Nc2nc(-c3ccc(OC)cc3)cs2)nc1O`, for which the figures for the IC50 at Anoctamin-1 [8] and on Anoctamin-2 [11] were 1 µM and 4 µM, respectively. In addition, in data set [3], the viability at 8 h, 5 µM stood at 97%. Further, the inhibition result in data set [2] is “inactive”.
